The record followed here is ChEMBL document CHEMBL3580607, “Anti-parasitic Guanidine and Pyrimidine Alkaloids from the Marine Sponge Monanchora arbuscula” (J Nat Prod, 2015).

As a reminder, the IC50 is the point on the concentration scale where inhibition reaches its midpoint.

In data set [1] the test system is Trypanosoma cruzi. The experiment in a line: Antitrypanosomal activity against trypomastigote stage of Trypanosoma cruzi Y assessed as inhibition of cell viability after 24 hrs by MTT assay. Format: functional, organism-based. An outline of the steps:
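T. cruzi Y-strain trypomastigotes incubated with alkaloids for 24 h; viability by MTT. Benznidazole as standard drug control. IC50 from sigmoidal dose–response curves, mean and standard deviation of replicates from at least two independent assays, 95% CI.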

In the next data set the test system is LLC-MK2. The experiment in a line: Cytotoxicity against rhesus monkey LLC-MK2 cells assessed as inhibition of cell viability after 48 hrs by MTT assay. Format: cell-based. As to conditions: Macaca mulatta, LLC-MK2, 48 h. In outline: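 LLC-MK2 rhesus monkey kidney cells seeded at 4 × 10^4 per well, exposed to alkaloids at up to 200 μM for 48 h; viability by MTT. IC50 from sigmoidal dose–response fits with 95% CI, replicates from at least two independent assays.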

The test system of data set [2] is Leishmania infantum. The data set is described as follows: Antileishmanial activity against intracellular amastigote stage of Leishmania infantum MHOM/BR/1972/LD infected in BALB/c mouse peritoneal macrophages assessed as reduction of parasite burden after 120 hrs by Giemsa staining assay. In kind it is functional, organism-based. An outline of the steps: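 Peritoneal macrophages from BALB/c mice (collected in RPMI-1640 with 10% FBS, 37 °C, 5% CO2) infected with L. infantum amastigotes from spleens of infected hamsters, at a 1:10 macrophage:amastigote ratio. Compound exposure for 120 h, then Giemsa staining; infected macrophages counted out of 500 cells. Miltefosine as standard drug control.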

The subject of data set [3] is Trypanosoma cruzi. The data set is described as follows: Potency index, ratio of benznidazole IC50 to compound IC50 for trypomastigote stage of Trypanosoma cruzi Y. Format: functional.
Data set [4] deals with Leishmania infantum. The data set is described as follows: Antileishmanial activity against promastigote stage of Leishmania infantum MHOM/BR/1972/LD assessed as reduction of cell viability after 48 hrs by MTT assay. Format: functional, organism-based. In outline: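 L. infantum promastigotes exposed to alkaloids dissolved in DMSO, diluted in M-199 medium, highest concentration 156 μM, with internal controls; viability read by MTT after 48 h incubation. IC50 from sigmoidal dose–response curves, mean and standard deviation of replicates from at least two independent assays, with 95% CI.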
In general terms: Tetrazolium assays rely on reduction of a dye to a coloured formazan, in cell work by metabolically active cells.

A short description of data set [5]: Selectivity index, ratio of IC50 for rhesus monkey LLC-MK2 cells to IC50 for trypomastigote stage of Trypanosoma cruzi Y. As to conditions: read-out: Ratio IC50. Format: toxicity, cell-based. An outline of the steps: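 The ratio divides the LLC-MK2 IC50 by the T. cruzi trypomastigote IC50. LLC-MK2 cells were seeded at 4 × 10^4/well, given compound up to 200 μM for 48 h, and read by MTT. Y-strain trypomastigotes were exposed for 24 h, with MTT read-out. IC50s come from sigmoidal dose–response fits (95% CI), using replicates from at least two independent assays.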

The subject of data set [6] is Leishmania infantum. The data set is described as follows: Antileishmanial activity against promastigote stage of Leishmania infantum MHOM/BR/1972/LD assessed as increase in membrane permeability at 2 uM measured at 60 mins by SYTOX green staining-based fluorimetric microplate reader analysis.
Data set [7] deals with Leishmania infantum. The experiment in a line: Leishmanicidal activity against promastigote stage of Leishmania infantum MHOM/BR/1972/LD assessed as reduction of mitochondrial membrane potential at 2 uM measured after 60 mins by MitoTracker Red CM-H2XROS dye-based fluorimetric microplate reader analysis relative to control. Format: functional. Also noted: scale not given: the % may be the effect or the level left. An outline of the steps: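 L. infantum promastigotes at 2 × 10^6/well exposed to 2 μM compound for 60 min, then MitoTracker Red CM-H2XROS (500 nM) added; fluorescence at excitation 540 nm / emission 595 nm. Controls: DMSO, compound alone, untreated parasites, medium without cells.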

In data set [8] the test system is Leishmania donovani. The data set is described as follows: Antileishmanial activity against promastigote stage Leishmania donovani assessed as growth inhibition after 72 hrs by Alamar blue assay. Format: functional, organism-based. (The colour change of resazurin is a common sign of viable cells or microbes.)
Data set [9] deals with Leishmania donovani. The experiment in a line: Antileishmanial activity against Leishmania donovani. Format: functional, organism-based.
Data set [10] deals with Leishmania infantum. The data set is described as follows: Leishmanicidal activity against promastigote stage of Leishmania infantum MHOM/BR/1972/LD assessed as increase in reactive oxygen species production at 2 uM measured after 60 mins by H2DCf-DA probe-based fluorimetric microplate reader analysis relative to control. In kind it is functional. In outline: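 Promastigotes (2 × 10^6/well) given 2 μM compound for 60 min, then H2DCf-DA (5 μM) for 15 min; fluorescence at 485/520 nm. Oligomycin (20 μM) as positive control; data normalized with oligomycin-treated parasites as 100% and untreated as 0%.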

Data set [11] concerns Trypanosoma brucei brucei. The data set is described as follows: Antitrypanosomal activity against Trypanosoma brucei brucei GUTat 3.1 after 72 hrs by Alamar blue assay. In kind it is functional, organism-based. To be noted: GUTat 3.1, 72 h.
A short description of data set [12]: Cytotoxicity against human MCF10A cells. As to conditions: mcf-10a. In kind it is cell-based.
The subject of the next data set is A549. The experiment in a line: Cytotoxicity against human A549 cells. Format: functional, cell-based.
For another data set, the system named is HeLa. The experiment in a line: Cytotoxicity against human HeLa cells. In kind it is functional, cell-based.
In another data set the test system is MCF7. The data set is described as follows: Cytotoxicity against human MCF7 cells. Format: functional, cell-based.

Converted amounts (≈) assume the structure as drawn. The source made the active and inactive calls. No cut-off for these calls is given here.

Consider `CCCCCCC[C@@H]1C[C@@H]2CC[C@H]3[C@@H](C(=O)O[C@H](C)CCCCCCC[C@@H]4C[C@@H]5CC[C@@H]6C[C@H](C)N=C(N4)N65)[C@@H](C)N=C(N1)N23`, for which the results for the IC50 with Trypanosoma cruzi [1], in the data set with LLC-MK2 and in the data set with Leishmania infantum [4] were 5 µM, 10 µM and 4 µM, respectively. The result with Leishmania infantum [2] was inactive. Also, the “Ratio IC50” value with Trypanosoma cruzi [3] stood at 54.

On to `CCCCCCCCC[C@@H]1C[C@@H]2CC[C@H]3[C@@H](C(=O)OC(C)CCCCCCC[C@@H]4C[C@@H]5CC[C@@H]6C[C@H](C)NC(=N4)N65)[C@@H](C)N=C(N1)N23` (stereo partly specified) [BATZELLADINE L], for which the selectivity ratio in data set [5] turned out to be 7. The half-maximal inhibitory concentration (IC50) with Trypanosoma cruzi [1] amounted to 2 µM; in the data set with LLC-MK2, 22 µM; with Leishmania donovani [8] it was 1.9 µg/mL (≈ 2.91 µM); in the data set with Leishmania infantum [4], 2 µM. Moreover, the Activity is 43% in the data set on Leishmania infantum [6] and 35% in the data set on Leishmania infantum [7]. In addition, in the data set with Leishmania infantum [2], the result was inactive. Also, in the data set on Trypanosoma cruzi [3], the “Ratio IC50” value is 54.

`CCCC[C@H]1c2nc(=N)[nH]c3c2[C@H](CC3)C[C@@H]1C`: it took 17 µg/mL (≈ 69.3 µM) to reach half-maximal inhibition with Leishmania donovani [9] (IC50).

Turning to `CCCCCCC[C@H]1C[C@H]2CCC3=C(C(=O)OCCCCNC(=N)N)C(CCCCC)N=C(N1)N32` (stereo partly specified), in the data set with Leishmania donovani [8], the concentration for half-maximal inhibition (IC50) was 5.5 µg/mL (≈ 11.3 µM).

As to `CCC1C=CCC[C@@]2(C[C@@H]3CC[C@@H]4[C@H](C(=O)OCCCCCCCCCCCCCCCC(=O)N(CCCN)C[C@@H](O)CCN)[C@]5(CCC[C@@H](C)O5)NC(=N2)N34)O1` (stereo partly specified), the 50% inhibitory concentration (IC50) in the data set on Leishmania donovani [8] worked out at 6.8 µg/mL (≈ 8.49 µM).

`CCCCCCCC[C@@H]1C[C@@H]2CC[C@H]3[C@@H](C(=O)OC(C)CCCCCCC[C@@H]4C[C@@H]5CC[C@@H]6C[C@H](C)NC(=N4)N65)[C@@H](C)N=C(N1)N23` (stereo partly specified) [NORBATZELLADINE L]: the selectivity ratio in data set [5] came out at 12. In addition, the IC50 was found to be 7 µM in the data set on Trypanosoma cruzi [1], 85 µM in the data set with LLC-MK2 and 2 µM in the data set on Leishmania infantum [4]. For the same molecule, the Activity in the data set on Leishmania infantum [6] is on record as 82%; in the data set with Leishmania infantum [10], 65%; with Leishmania infantum [7], 30%. Besides, the outcome with Leishmania infantum [2] was inactive. Moreover, in the data set with Trypanosoma cruzi [3], the “Ratio IC50” value came to 54.

On to `CC/C=C/CCC[C@@H]1C[C@@H]2CC[C@@H]3C[C@@H](CCCCCCC)NC(=[N+]32)N1.O=C([O-])C(F)(F)F`, for which the half-maximal inhibitory concentration (IC50) in data set [11] is 0.24 µg/mL.

In turn, `CCCCC[C@@H]1C[C@H]2CC[C@H]3C[C@@H](CCCCC)NC(=[N+]23)N1.O=C([O-])C(F)(F)F` yielded an IC50 in data set [11] of 0.24 µg/mL.

In the case of `CCCCCCCCC[C@@H]1C[C@@H]2CC[C@H]3[C@@H](C(=O)OCCCCNC(=N)N)[C@@H](C)N=C(N1)N23`, the concentration for half-maximal inhibition (IC50) in the data set with Trypanosoma cruzi [1] came out at 64 µM; with LLC-MK2, 130 µM; with Leishmania infantum [4], 2 µM. In addition, in the data set with Leishmania infantum [2], the outcome was inactive.

In the case of `CCCCCCCCCCCCCCCCOP(=O)([O-])OCC[N+](C)(C)C` [MILTEFOSINE], the concentration for half-maximal inhibition (IC50) was found to be 122 µM in the data set with LLC-MK2 and 16 µM with Leishmania infantum [4].

Consider `CCCCCCC[C@@H]1C[C@@H]2CCC3=C(C(=O)OCCCCCCC[C@@H]4C[C@@H]5CC[C@@H]6C[C@H](C)NC(=N4)N65)C(C)N=C(N1)N32` (stereo partly specified), for which the half-maximal inhibitory concentration (IC50) with Leishmania donovani [8] amounted to 8.5 µg/mL (≈ 14.3 µM).

As to `CCCCCCCCCc1cc2n(c(=N)n1)CCC2`, the Activity result in [12] was “Non-toxic”. Also, the IC50 turned out to be 8 µM with Trypanosoma cruzi [1], 26 µM with LLC-MK2 and 2 µM in the data set on Leishmania infantum [4]. Besides, the outcome in the data set on A549, with HeLa, with Leishmania infantum [2] and in the data set with MCF7 was inactive. Besides, the “Ratio IC50” value with Trypanosoma cruzi [3] was 54.

On to `O=C(Cn1ccnc1[N+](=O)[O-])NCc1ccccc1` [BENZNIDAZOLE], for which the 50% inhibitory concentration (IC50) is 441 µM in the data set on Trypanosoma cruzi [1] and 477 µM with LLC-MK2.
